One block for each compound: values may come before it.
Columns and labels:
c-MET [1] = target: T1, c-MET (Homo sapiens, UniProt P08581); assay: biochemical; type: binding
c-MET [2] = target: T1, c-MET; type: cell-based; conditions: Western blot, EBC-1 and Hs746T cells
EBC-1 cells [3] = assay: Cell proliferation inhibition assay; type: cell-based
EBC-1 cells [4] = assay: Cell apoptosis by flow cytometry; type: cell-based; conditions: 48 h
[5] = Pharmacokinetic study in rats; design: species or system Male Sprague–Dawley (SD) rats; conditions: male, Sprague-Dawley, rat, in vivo, iv, 1 mg/kg, CL
HepG2 cells = assay: Cell proliferation inhibition assay; type: cell-based; conditions: Homo sapiens, HepG2, 72 h, read-out: IC50 HepG2
EBC-1 xenograft tumors = assay: EBC-1 xenograft tumor growth model; type: in vivo, BALB/c nude mice; conditions: 10 mg/kg, i.p., qd, 10 days
Method in brief: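 Six-week-old BALB/c nude mice (SPF) received 5 × 10^6 EBC-1 cells subcutaneously in the dorsal flank. At about 80 mm3 they were grouped and dosed at 10 mg/kg i.p. once daily for 10 days; vehicle was 10% DMSO/10% PEG300/5% Tween 80/75% H2O. Calipers and body weight were read every 2 days. V = L×W²/2, and TGI used median volumes. Tumors were weighed at the end, n = 6.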

A549 cells = assay: Cell proliferation inhibition assay; type: cell-based; conditions: Homo sapiens, A549, 72 h, read-out: IC50 A549
Hs746T cells = assay: Cell proliferation inhibition assay; type: cell-based; conditions: Homo sapiens, 72 h, read-out: IC50 Hs746T, c-MET-sensitive, 72 h

T1 sequence (P08581 25-1390): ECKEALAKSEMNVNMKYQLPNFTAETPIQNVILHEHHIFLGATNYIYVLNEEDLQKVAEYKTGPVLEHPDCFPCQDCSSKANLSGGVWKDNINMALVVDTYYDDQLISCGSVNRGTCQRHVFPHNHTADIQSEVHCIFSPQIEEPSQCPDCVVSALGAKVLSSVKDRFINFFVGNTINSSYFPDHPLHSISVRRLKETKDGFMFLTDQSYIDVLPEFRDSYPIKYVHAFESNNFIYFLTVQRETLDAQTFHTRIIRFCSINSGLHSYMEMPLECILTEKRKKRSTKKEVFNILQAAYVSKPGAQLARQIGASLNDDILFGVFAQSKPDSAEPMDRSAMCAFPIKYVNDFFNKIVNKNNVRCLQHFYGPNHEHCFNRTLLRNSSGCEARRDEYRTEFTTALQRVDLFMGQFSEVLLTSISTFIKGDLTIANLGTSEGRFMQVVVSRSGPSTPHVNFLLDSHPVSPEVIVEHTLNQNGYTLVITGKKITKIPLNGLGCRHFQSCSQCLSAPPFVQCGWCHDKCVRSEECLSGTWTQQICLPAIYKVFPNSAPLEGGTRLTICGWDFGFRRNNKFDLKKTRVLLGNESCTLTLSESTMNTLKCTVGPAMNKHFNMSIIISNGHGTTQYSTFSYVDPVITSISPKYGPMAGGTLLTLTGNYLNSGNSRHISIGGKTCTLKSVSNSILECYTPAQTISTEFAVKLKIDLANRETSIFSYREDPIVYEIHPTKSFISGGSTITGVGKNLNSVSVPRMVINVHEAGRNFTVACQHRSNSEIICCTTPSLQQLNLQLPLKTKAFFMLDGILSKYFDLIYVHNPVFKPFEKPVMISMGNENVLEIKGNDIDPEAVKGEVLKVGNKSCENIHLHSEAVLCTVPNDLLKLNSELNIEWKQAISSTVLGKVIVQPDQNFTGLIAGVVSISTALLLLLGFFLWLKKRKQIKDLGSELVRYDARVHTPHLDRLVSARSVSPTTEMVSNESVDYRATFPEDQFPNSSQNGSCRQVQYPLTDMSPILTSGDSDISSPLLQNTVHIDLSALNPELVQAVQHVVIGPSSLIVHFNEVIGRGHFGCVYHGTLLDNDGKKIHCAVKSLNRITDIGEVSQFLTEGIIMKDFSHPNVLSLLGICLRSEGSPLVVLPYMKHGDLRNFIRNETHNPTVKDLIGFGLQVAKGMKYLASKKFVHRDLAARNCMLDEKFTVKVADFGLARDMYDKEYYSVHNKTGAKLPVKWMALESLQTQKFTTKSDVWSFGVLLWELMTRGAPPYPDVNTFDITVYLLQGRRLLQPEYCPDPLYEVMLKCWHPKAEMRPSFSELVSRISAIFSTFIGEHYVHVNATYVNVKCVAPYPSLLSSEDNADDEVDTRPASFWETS

Kd (c-MET [1]): 0.00997 µM
Structure (SMILES): N#Cc1cccc(-c2ccc(=O)n(Cc3cccc(-c4ncc(OCC5CCNCC5)cn4)c3)n2)c1 [compound 6]

c-MET degradation effect (c-MET [2]): no degradation effect | Kd (c-MET [1]): 0.345 µM | binding affinity, fold weaker than D15 (c-MET [1]; ratio of Kd to D15): 2 fold
Structure (SMILES): CN1C(=O)CCC(N2C(=O)c3ccc(N4CCN(C(=O)CN5CCC(COc6cnc(-c7cccc(Cn8nc(-c9cccc(C#N)c9)ccc8=O)c7)nc6)CC5)CC4)cc3C2=O)C1=O (centres unmarked) [D16]
inhibition of cell proliferation, fold weaker than D15 (EBC-1 cells [3]; EBC-1 and Hs746T cells): approximately 10 fold

clearance [5]: 4.2 L/h/kg | IC50 (HepG2 cells): 0.476 ± 0.045 µM | IC50 (A549 cells): 0.277 ± 0.059 µM
Structure (SMILES): CN1CCC(COc2cnc(-c3cccc(Cn4nc(-c5cccc(C#N)c5)ccc4=O)c3)nc2)CC1 [Tepotinib]
apoptosis rate (EBC-1 cells [4]; EBC-1, 10 nmol/L): 39.3% | apoptosis rate (EBC-1 cells [4]; EBC-1, 100 nmol/L): 59.4% | tumor growth inhibition (TGI%) (EBC-1 xenograft tumors): 71.9% | IC50 (EBC-1 cells [3]; Homo sapiens, EBC-1, 72 h, read-out: IC50 EBC-1): 0.00132 ± 0.00039 µM | IC50 (Hs746T cells): 0.00263 ± 0.00072 µM

c-MET degradation effect (c-MET [2]): none
Structure (SMILES): O=C1CCC(N2C(=O)c3ccccc3C2=O)C(=O)N1 (centres unmarked) [Thalidomide]

Source: publication PMC10326257 (Acta Pharmaceutica Sinica. B, 2023)
